Data set [1] concerns Mus musculus. Kind of data set: In vivo inhibition of HDAC6 in 3xTg-AD transgenic mouse brain hippocampal CA1 region assessed as downregulation of scopolamine-mediated increase in Tau phosphorylation at Ser396 residue at 50 mg/kg, po administered daily for 3 months by immunohistochemical analysis. The class given is functional, organism-based. Put shortly:
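Female 3xTg-AD mice, standard diet to 6 months of age, then 50 mg/kg orally once daily for three months; memantine 30 mg/kg in water as comparator. Brains removed and hippocampal CA1 sections immunostained for acetyl-α-tubulin and phospho-tau Ser396 and Ser404. Mean ± STD; one-way ANOVA.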

The nature of data set [2]: Ratio of drug level in brain to plasma in Sprague-Dawley rat at 50 mg/kg, po after 3 hrs. It is filed as ADME, organism-based. Particulars: read-out: BPR.
For data set [3], the system named is Mus musculus. The data set can be described thus: In vivo inhibition of HDAC6 in 3xTg-AD transgenic mouse brain hippocampal CA1 region assessed as downregulation of […] expression of beta-amyloid at 50 mg/kg, po administered daily for 3 months by immunohistochemical analysis. It is filed as functional, organism-based.
Data set [4] in a line: Drug uptake in Sprague-Dawley rat brain at 50 mg/kg, po after 3 hrs by HPLC-MS/MS analysis. It is filed as ADME, organism-based. As to conditions: read-out: Drug uptake.
For data set [5], the target named is T1, Protein deacetylase HDAC6 (Homo sapiens) (UniProt Q9UBN7).
T1 sequence (whole entry): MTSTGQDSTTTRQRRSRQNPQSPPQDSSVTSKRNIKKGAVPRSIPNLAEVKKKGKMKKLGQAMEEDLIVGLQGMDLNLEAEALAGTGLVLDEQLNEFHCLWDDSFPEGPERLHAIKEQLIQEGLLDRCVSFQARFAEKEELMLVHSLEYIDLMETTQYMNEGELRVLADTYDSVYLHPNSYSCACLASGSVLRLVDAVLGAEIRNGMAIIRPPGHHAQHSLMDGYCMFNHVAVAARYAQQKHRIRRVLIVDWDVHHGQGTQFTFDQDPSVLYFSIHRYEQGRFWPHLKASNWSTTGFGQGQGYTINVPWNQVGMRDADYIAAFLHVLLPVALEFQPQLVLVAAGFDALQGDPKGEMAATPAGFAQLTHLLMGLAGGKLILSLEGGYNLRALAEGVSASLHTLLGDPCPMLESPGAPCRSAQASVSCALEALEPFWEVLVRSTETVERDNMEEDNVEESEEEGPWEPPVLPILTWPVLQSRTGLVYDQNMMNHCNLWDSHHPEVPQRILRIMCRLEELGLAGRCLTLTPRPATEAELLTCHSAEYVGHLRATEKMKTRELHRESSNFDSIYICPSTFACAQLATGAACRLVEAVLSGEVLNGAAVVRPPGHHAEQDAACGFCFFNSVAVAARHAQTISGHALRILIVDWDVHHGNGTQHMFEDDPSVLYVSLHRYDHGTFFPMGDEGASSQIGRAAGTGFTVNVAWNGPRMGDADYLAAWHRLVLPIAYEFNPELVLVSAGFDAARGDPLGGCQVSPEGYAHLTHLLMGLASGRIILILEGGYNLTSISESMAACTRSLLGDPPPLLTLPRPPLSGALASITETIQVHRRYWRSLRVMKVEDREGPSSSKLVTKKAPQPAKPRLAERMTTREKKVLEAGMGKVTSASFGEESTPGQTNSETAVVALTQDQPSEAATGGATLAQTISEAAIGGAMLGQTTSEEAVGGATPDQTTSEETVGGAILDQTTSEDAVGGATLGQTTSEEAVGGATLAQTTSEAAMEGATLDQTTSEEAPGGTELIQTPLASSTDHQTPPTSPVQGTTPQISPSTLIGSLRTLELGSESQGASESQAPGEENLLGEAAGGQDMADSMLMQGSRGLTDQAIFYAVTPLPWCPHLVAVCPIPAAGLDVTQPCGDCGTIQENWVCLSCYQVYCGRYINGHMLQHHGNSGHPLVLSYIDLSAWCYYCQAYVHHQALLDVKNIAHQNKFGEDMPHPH
The data set can be described thus: Inhibition of HDAC6 in human SH-SY5Y cells transfected with pCAX FLAG APP and pRK5-EGFP-Tau P301L plasmids assessed as inhibition of Tau P301L mutant phosphorylation at Ser404 residue at 1 uM after 24 hrs by Western blot analysis. The class given is cell-based. Put shortly: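 SH-SY5Y or Neuro-2a cells cotransfected 24 h with pCAX APP695 and pRK5-EGFP-Tau P301L, then treated 24 h at 1 µM. 20 µg lysate protein immunoblotted for APP and phospho-tau Ser396/Ser404. Mean ± STD of three independent experiments; Student's t-test.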
For orientation: A western blot detects proteins with antibodies after separation by electrophoresis.

The test system of data set [6] is Mus musculus. The data set can be described thus: In vivo inhibition of HDAC6 in 3xTg-AD transgenic mouse brain hippocampal CA1 region assessed as downregulation of scopolamine-mediated increase in Tau phosphorylation at Ser404 residue at 50 mg/kg, po administered daily for 3 months by Western blot analysis. It is filed as functional, organism-based. Put shortly: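 Female 3xTg-AD mice, fed standard diet to 6 months of age, then dosed orally at 50 or 100 mg/kg once daily for three months. Brains removed; hippocampal tissue lysates immunoblotted for acetyl-α-tubulin and phospho-tau Ser396 and Ser404. Mean ± STD; one-way ANOVA.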

Activity calls are given as the source filed them. The rule behind the calls is not given here.

With `COc1ccc(C(=O)c2ccc3c(ccn3Cc3ccc(C(=O)NO)cc3)c2)cc1`, the inhibition entry in data set [1], in data set [3], in data set [5] and in data set [6] was “Active” each time. Moreover, in data set [2], the Kp at 3 h was determined as 0.86. Moreover, the concentration at 3 h in data set [4] worked out at 6.3 ng/g.

The record behind these values is ChEMBL document CHEMBL4196108, “5-Aroylindoles Act as Selective Histone Deacetylase 6 Inhibitors Ameliorating Alzheimer's Disease Phenotypes” (J Med Chem, 2018).
